Bioassay records (PubChem)
Rows were chosen to be rich in hits. Some 4.1% of all compounds tested hit in one or more screens of this group.
KCNQ1 pot = human KCNQ1 channel potentiation or activation. P51787. CHO-K1 KCNQ1, thallium flux FluxOR fluorescence; hits give high values. B-score at 10 µM. 310,000 compounds, 0.35% hits;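 active means fluorescence ratio B-score, a plate-corrected score, at least three library SD, with initial intensity B-score within 5 SD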
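Medium – assay buffer, equal DMSO in all wells · Material – CHO-K1 cell line with stable KCNQ1 potassium channel expression · Signal – kinetic FluxOR thallium fluorescence, 10-s 1-Hz baseline, 110-s post-stimulus read · Compound – single concentration per compound, DMSO matched to controls · Schedule – 37 °C overnight plating, 90-min dark dye load, 20-min compound pretreatment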
KCNK3 block = human KCNK3 channel inhibition, primary screen; O14649; CHO-KCNK3 thallium flux, FluxOR fluorescence; hits give low values; AID 602410; 340,000 compounds, 0.84% hits; B-score at 10 µM;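 active means B-score under library mean minus 4 SD, starting fluorescence ratio at most library mean plus 5 SD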;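 further: more negative B-score means stronger inhibition of thallium flux through KCNK3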
KCNK9 inh = human KCNK9 channel inhibition | 310,000 compounds, 1.2% hits | B-score at 10 µM | HEK293 KCNK9, FluxOR thallium flux fluorescence; hits give low values | Q9NPC2;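 active means ratio B-score over 3 SD below the library mean, with starting fluorescence within 5 SD of its mean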;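 further: negative B-score means less thallium flux so channel inhibition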
Cl transport mod = modulators of human KCC2 chloride dependent transport | Q9H2X9 | KCC2 cells, thallium flux FluoZin-2 fluorescence | B-score of Tl+ flux slope (higher = more flux/activation; lower = inhibition) at 10 µM | 190,000 compounds, 2.2% hits | AID 1456;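 active means thallium flux slope and its plate-corrected score both differing from the plate sample mean at a set confidence after two filtering rounds, in either direction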;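 further: slope of fluorescence scaled to starting intensity during 10 to 20 s after thallium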
hERG rescue = compounds protecting human hERG from proarrhythmic drug block; Q12809; activation (rescue from dofetilide block), less the hit threshold, % at 10 µM; CHO-hERG, FluxOR thallium flux, dofetilide IC70 present; AID 1511; 310,000 compounds, 0.51% hits;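 active means activation above the mean of controls blocked by dofetilide plus 5 SD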;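 further: thallium influx through hERG after potassium depolarization seen as dye fluorescence rise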
KCNQ1 inh = human KCNQ1 channel inhibition. CHO-K1 KCNQ1, FluxOR thallium flux fluorescence; hits give high values. AID 2642. 310,000 compounds, 1.3% hits. P51787. B-score at 10 µM;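 active means compounds whose thallium flux B-score, printed positive for inhibition, exceeds three library SD while starting fluorescence stays within three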;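 further: channel opened by potassium depolarization with thallium stimulus after 20 min compound exposure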
KCNK9 inh conf = confirmation of human KCNK9 potassium channel inhibitors. shares compounds with KCNK9 inh. 4,900 compounds, 43% hits. inhibition, % at 10 µM. HEK293 KCNK9 cells, FluxOR thallium flux fluorescence;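 active means thallium signal inhibited by more than 5 SD of the compound-free buffer control wells, on both duplicate plates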
Kir2-1 spec = tests whether KCNK9 modulators also affect mouse Kir2.1; Kir2.1 cells, FluxOR thallium flux fluorescence; AID 492993; 4,900 compounds, 4% hits; shares compounds with KCNK9 inh; inhibition, % at 10 µM;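 active means thallium signal drop more than 5 SD beyond the mean of the no-compound control wells, seen in both duplicate plates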;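 further: signal is fluorescence rise after thallium addition divided by baseline fluorescence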
HEK293 Tl ctr = second counter-screen for KCNK9 modulators: effect in non-induced cells; shares compounds with KCNK9 inh; non-induced KCNK9-HEK293, FluxOR thallium flux; inhibition, % at 10 µM; 4,900 compounds, 40% hits;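 active means thallium signal drop beyond 5 SD of the untreated control mean, on both duplicate plates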
A number is an active result; – = inactive; · = not tested or not shown.

SMILES | KCNQ1 pot | KCNK3 block | KCNK9 inh | Cl transport mod | hERG rescue | KCNQ1 inh | KCNK9 inh conf | Kir2-1 spec | HEK293 Tl ctr
CN1c2ccccc2-c2nc3ccccc3n2C1c1cccs1 (stereo not drawn) | – | – | -8.6 | – | – | – | 38% | – | 42%
Cc1ccc(CO/N=C\Cc2snc(Sc3ncc(C(F)(F)F)cc3Cl)c2C#N)cc1 | – | – | – | – | – | – | – | – | –
Oc1nc(Nc2cccc(Cl)c2)sc1/C=C1\C=Nc2ccccc21 | – | – | – | – | – | – | · | · | ·
COc1ccc2c(c1)CCc1cn3nc(C)cc3nc1-2 | – | – | – | – | – | – | – | – | –
O=[N+]([O-])c1ccc(NC(=S)NCc2ccncc2)cc1 | – | – | – | – | – | – | · | · | ·
CC(C)C(=O)N1CCN(c2nc(-c3ccccc3)c3c(c2C#N)CCCC3)CC1 | – | – | -8.6 | – | – | – | 40% | – | –
CCC1CCCCN1C(=O)N[C@@H](CCSC)C(=O)OC (stereo partly drawn) | – | – | – | · | – | – | · | · | ·
COc1ccccc1C/C(N)=N/OC(=O)COc1ccccc1C | – | – | – | – | – | – | – | – | –
Cc1ccc(S(=O)(=O)C2(C(=O)Nc3ccc(C(C)C)cc3)CC2)cc1 | – | – | – | – | – | – | · | · | ·
Cc1ccc(C23CC4CC(CC(CC(=O)N5CCOCC5)(C4)C2)C3)cc1 | – | – | – | – | – | – | – | – | –
O=C(Nc1cccn(Cc2c(Cl)cccc2Cl)c1=O)c1c(Cl)cccc1Cl | – | – | -10 | – | – | – | 54% | – | –
COc1ccc(CCNC(=O)C2CC(=O)N(CCc3ccc(C)cc3)C2)cc1OC (stereo not drawn) | – | – | – | – | – | – | · | · | ·
COc1ccc(N(C(C)=O)c2nc3ccccc3[nH]2)cc1 | – | – | – | · | – | – | · | · | ·
CCC(C)(C)c1ccc(OCCCC[n+]2cccc(C)c2C)c(C(C)(C)CC)c1 | – | – | -11.6 | · | – | – | 56.5% | 46.0% | –
CC(=O)N(CCC(c1ccco1)C(C)C)Cc1ccc(OC(C)C)cc1 (stereo not drawn) | – | – | -16 | – | – | – | 37% | – | 43%
CCn1c(=NC(=O)CSC(C)=O)sc2cc(OC)ccc21 | – | – | -13.8 | – | – | – | 60.0% | – | 31.5%
O=C(CSCc1ccccc1)N1CCN(c2cccc(C(F)(F)F)c2)CC1 | – | – | – | – | – | – | – | – | –
COc1ccc(/C=N/Nc2nc(Nc3ccccc3)nc(N3CCCCC3)n2)c(OC)c1 | – | – | – | – | – | – | · | · | ·
COc1ccc(N2Cc3ccc(C(=O)N/N=C\c4ccc(O)cc4O)cc3C2)cc1 | – | · | – | · | – | – | · | · | ·
Cn1c(=O)c2c(ncn2CCC(=O)N/N=C/c2ccccc2)n(C)c1=O | – | – | – | – | – | – | · | · | ·
CC(C)=CCSc1nnc(CCNC(=O)OC(C)(C)C)o1 | – | – | – | – | – | – | · | · | ·
CCOC(=O)C1=C(CSc2nc(-c3ccccc3)ccc2C#N)OC(N)=C(C#N)C1c1ccccc1 (stereo not drawn) | – | – | -13 | – | – | – | 47% | – | 38%
Cc1ccc(C)c(NC(=O)C(Sc2nc3ccccc3c(=O)n2CC(C)C)c2ccccc2)c1 (stereo not drawn) | – | – | – | – | – | – | · | · | ·
CC(C)CS(=O)(=O)C1=NN2C(=N)/C(=C\c3ccc(OC(=O)c4ccco4)cc3)C(=O)N=C2S1 | – | – | – | · | – | – | – | – | –
Cc1nc2nc(C)c(CCC(=O)NCCC3=CCCCC3)c(C)n2n1 | – | – | – | · | – | – | · | · | ·
SMILES | KCNQ1 pot | KCNK3 block | KCNK9 inh | Cl transport mod | hERG rescue | KCNQ1 inh | KCNK9 inh conf | Kir2-1 spec | HEK293 Tl ctr
COc1ccc(/C(C#N)=C/c2ccccn2)cc1 | – | – | – | – | – | – | · | · | ·
Cc1cc2c(Nc3ccc(O)cc3)ncnc2s1 | – | – | – | · | – | – | · | · | ·
COc1cc(C2SCC(=O)N2c2nnc(C34CC5CC(CC(C5)C3)C4)s2)cc(OC)c1OC (stereo not drawn) | – | – | – | · | – | – | – | – | –
Cc1ccc(OCc2nc(C#N)c(N3CCCCC3)o2)cc1 | – | – | – | – | – | – | · | · | ·
CCc1nc2ccccc2nc1N1CCN(S(=O)(=O)c2c(C)cc(Cl)cc2C)CC1 | – | – | – | – | – | – | – | – | –
CCOc1ccc(-n2c(=O)[nH]cc(C(=O)N3CCc4ccccc43)c2=O)cc1 | – | – | – | · | – | – | · | · | ·
COc1ccc(Cl)cc1NC(=O)C1CC(c2c(F)cccc2Cl)=NO1 (stereo not drawn) | – | – | – | · | – | – | · | · | ·
Cc1ccc(C)c(N2CCN(S(=O)(=O)c3c(C)noc3C)CC2)c1 | – | – | – | · | – | – | – | – | 28.0%
CCCCCCCc1ccc(-c2ccc(O)cc2)nc1 | – | – | – | – | – | – | – | – | –
CCNc1nc(NC(C)C)nc(Nn2cnnc2)n1 | – | – | – | – | – | – | · | · | ·
Cc1c(C(=O)N2CCC[C@H]2C(N)=O)oc2c(F)cccc12 | – | – | – | · | – | – | – | – | –
O=C1CC[C@@H]2CC3(C[C@@H]4CCN1[C@H]24)Nc1cc(Cl)ccc1NC3=NC1CCCCC1 (stereo partly drawn) | · | – | · | · | · | · | · | · | ·
COc1ccc2c(C)c(C(=O)N3CCN(Cc4ccccc4)CC3)oc2c1 | – | – | – | · | – | – | – | – | –
O=C(Nc1nnc(-c2ccc3c(c2)CCCC3)o1)c1ccc(Cl)cc1Cl | 52 | – | – | · | 19 | – | – | – | –
O=C(CCc1ccccc1)NCCCNC(=O)CCc1ccccc1 | · | – | · | · | · | · | · | · | ·
O=C(COc1coc(CN2CCc3ccccc32)cc1=O)NCCc1ccccc1 | – | – | – | · | – | – | · | · | ·
Cc1ccccc1N1CCN(CCCN2C(=O)CC(=C(c3ccccc3)c3ccccc3)C2=O)CC1 | – | – | – | – | – | – | – | – | –
